Here are results for 3 compounds from ChEMBL document CHEMBL1123173, “Synthesis and antiherpes virus activity of phosphate and phosphonate derivatives of 9-[(1,3-dihydroxy-2-propoxy)methyl]guanine” (1986).

SMILES strings stand for the structures. Active and inactive are the calls of the source. The calls are words filed in the database; no cut-off is given here. Bounds are passed on as bounds.

Experiment [1] deals with Vero. In words: In vitro anticellular activity was measured against vero cells. The format is functional. The following applies: Chlorocebus sabaeus, read-out: ID50 (the source's name). Summed up:
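Cell proliferation assay in uninfected Vero cells.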

In experiment [2] the test system is MRC5. In words: In vitro antiviral activity was measured against HCMV(AD-169) in MRC5 cells. The settings on record: Homo sapiens, read-out: ID50 (the source's name). The format is functional.
Experiment [3] deals with Mus musculus. In words: Effect of oral treatment with compound on HSV-2 induced mortality in mice at 5 mg/kg dose. The format is functional. The gist of the method:
(§1)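 Female Swiss-Webster mice, about 20 g, infected intraperitoneally with 5×10^4 PFU of HSV-2 strain G (about ten LD50). Oral dosing once every 24 h for 4 days, starting 24 h post-infection, with a saline-treated control group. Groups of 19–20 mice. Survivors were scored and compared by Fisher exact test. Mean survival time (days ± SD) was compared by Mann-Whitney U test. NS means p > 0.05.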

The test system of experiment [4] is Mus musculus. In words: Effect of on mean survival time upon oral treatment on HSV-2 induced mortality in mice at 10 mg/kg dose. The format is functional. Summed up:
as §1

Experiment [5] concerns Mus musculus. Nature of the experiment: Effect of oral treatment with compound on HSV-2 induced mortality in mice at 10 mg/kg dose; 6/20. The format is functional. Summed up: as §1
The subject of experiment [6] is Vero. Nature of the experiment: In vitro antiviral activity was measured against HSV-1 (MP-PAA/DHPG) in Vero cells. The format is functional. The settings on record: Chlorocebus sabaeus, read-out: ID50 (the source's name).
For experiment [7], the system named is Vero. Nature of the experiment: In vitro antiviral activity was measured against HSV-1 (F delta 305) in Vero cells. The format is functional. The following applies: Chlorocebus sabaeus, read-out: ID50 (the source's name).
Experiment [8] concerns Mus musculus. Nature of the experiment: Effect of oral treatment with compound on HSV-2 induced mortality in mice at 5 mg/kg dose; 0/19. The format is functional. The gist of the method: as §1
Experiment [9] has as its system Mus musculus. Nature of the experiment: Effect of subcutaneous treatment with compound on HSV-2 induced mortality in mice at 15 mg/kg dose. The format is functional. Summed up: (§2)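 Female Swiss-Webster mice, about 20 g, challenged intraperitoneally with 5×10^4 PFU of HSV-2 strain G (about ten LD50). Subcutaneous dosing once daily for 4 days, beginning 24 h after infection, with a saline control group. 15 mice per group. Survivor numbers were compared by Fisher exact test and mean survival time (± SD) by Mann-Whitney U test. NS means p > 0.05.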

Experiment [10] has as its system Mus musculus. In words: Effect of subcutaneous treatment with compound on HSV-2 induced mortality in mice at 15 mg/kg dose; 15/15. The format is functional. Summed up: as §2
The subject of experiment [11] is Mus musculus. Nature of the experiment: Effect of oral treatment with compound on HSV-2 induced mortality in mice at 20 mg/kg dose; 11/20. The format is functional. Summed up:
as §1

Experiment [12] relates to Mus musculus. In words: Effect of on mean survival time upon oral treatment on HSV-2 induced mortality in mice at 20 mg/kg dose. The format is functional. Summed up:
as §1

In experiment [13] the test system is Mus musculus. Nature of the experiment: Effect of subcutaneous treatment with compound on HSV-2 induced mortality in mice at 1.5 mg/kg dose; 8/15. The format is functional. Summed up:
as §2

For experiment [14], the system named is Mus musculus. In words: Effect of subcutaneous treatment with compound on HSV-2 induced mortality in mice at 5 mg/kg dose; 10/15. The format is functional. Summed up:
as §2

Experiment [15] relates to Mus musculus. In words: Effect of oral treatment with compound on HSV-2 induced mortality in mice at 10 mg/kg dose; NS=Not significant. The format is functional, organism-based. Set-up: dose 10 mg/kg. Summed up:
as §1

The subject of experiment [16] is Mus musculus. In words: Effect of subcutaneous treatment with compound on HSV-2 induced mortality in mice at 1.5 mg/kg dose. The format is functional. The gist of the method:
as §2

Experiment [17] concerns Mus musculus. In words: (§3) Effect of oral treatment with compound on HSV-2 induced mortality in mice at 5 mg/kg dose; NS=Not significant. The format is functional, organism-based. Details: dose 5 mg/kg. Summed up:
as §1

Experiment [18] has as its system Mus musculus. Nature of the experiment: Effect of subcutaneous treatment with compound on HSV-2 induced mortality in mice at 5 mg/kg dose. The format is functional. The gist of the method:
as §2

Experiment [19] deals with Mus musculus. In words: Effect of on mean survival time upon oral treatment on HSV-2 induced mortality in mice at 5 mg/kg dose. The format is functional. Summed up: as §1
Experiment [20] relates to Mus musculus. In words: Effect of oral treatment with compound on HSV-2 induced mortality in mice at 10 mg/kg dose. The format is functional. Summed up: as §1
The subject of experiment [21] is Vero. Nature of the experiment: In vitro antiviral activity was measured against HSV-1(F) in Vero cells. The format is functional. The following applies: Chlorocebus sabaeus, read-out: ID50 (the source's name).
The subject of experiment [22] is Vero. In words: In vitro antiviral activity was measured against HSV-2(G) in Vero cells. The format is functional. The following applies: Chlorocebus sabaeus, read-out: ID50 (the source's name).
Experiment [23] concerns Mus musculus. Nature of the experiment: Effect of oral treatment with compound on HSV-2 induced mortality in mice at 20 mg/kg dose. The format is functional. Summed up: as §1
The test system of experiment [24] is Mus musculus. Nature of the experiment: Effect of oral treatment with compound on HSV-2 induced mortality in mice at 10 mg/kg dose; 2/20. The format is functional. The gist of the method:
as §1

For experiment [25], the system named is Mus musculus. Nature of the experiment: Effect of oral treatment with compound on HSV-2 induced mortality in mice at 20 mg/kg dose; 12/20. The format is functional. Summed up: as §1
The subject of experiment [26] is Mus musculus. Described as §3. The format is functional, organism-based. Set-up: dose 5 mg/kg. Summed up: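 Female Swiss-Webster mice (ca. 20 g) infected intraperitoneally with 5×10^4 PFU HSV-2 strain G (about ten 50% lethal doses). Oral dosing once every 24 h for 4 days, starting 24 h postinfection; saline controls. Survivors/total recorded, survivor increase tested by Fisher exact test; mean survival time (days ± standard deviation) compared by Mann-Whitney U test.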
This is another data set of the same source.

The test system of experiment [27] is Mus musculus. In words: Effect of oral treatment with compound on HSV-2 induced mortality in mice at 5 mg/kg dose; 1/19. The format is functional. Summed up: as §1
Experiment [28] relates to Mus musculus. In words: Effect of subcutaneous treatment with compound on HSV-2 induced mortality in mice at 30 mg/kg dose. The format is functional. The gist of the method: as §2
Experiment [29] relates to Mus musculus. In words: Effect of subcutaneous treatment with compound on HSV-2 induced mortality in mice at 15 mg/kg dose; NS=Not significant. The format is functional, organism-based. Set-up: dose 15 mg/kg. The gist of the method:
as §2

In experiment [30] the test system is Mus musculus. Nature of the experiment: Effect of subcutaneous treatment with compound on HSV-2 induced mortality in mice at 5 mg/kg dose; 2/15. The format is functional. Summed up:
as §2

Experiment [31] relates to Mus musculus. In words: (§4) Effect of subcutaneous treatment with compound on HSV-2 induced mortality in mice at 5 mg/kg dose; NS=Not significant. The format is functional, organism-based. Set-up: dose 5 mg/kg. Summed up: as §2
In experiment [32] the test system is Mus musculus. The description is as §4. Set-up: dose 5 mg/kg. The format is functional, organism-based. Summed up:
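Female Swiss-Webster mice (ca. 20 g) infected intraperitoneally with 5×10^4 PFU HSV-2 strain G (about ten 50% lethal doses). Subcutaneous dosing once daily for 4 days, starting 24 h postinfection; saline controls. Survivors/total recorded, Fisher exact test for survival; mean survival time (± standard deviation) compared by Mann-Whitney U test.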
The source holds these as a separate data set.

For experiment [33], the system named is Mus musculus. Nature of the experiment: Effect of subcutaneous treatment with compound on HSV-2 induced mortality in mice at 30 mg/kg dose; NS=Not significant. The format is functional, organism-based. Details: dose 30 mg/kg. Summed up:
as §2

Experiment [34] has as its system Mus musculus. Nature of the experiment: Effect of subcutaneous treatment with compound on HSV-2 induced mortality in mice at 15 mg/kg dose; 0/15. The format is functional. Summed up: as §2
The subject of experiment [35] is Mus musculus. In words: Effect of subcutaneous treatment with compound on HSV-2 induced mortality in mice at 30 mg/kg dose; 2/15. The format is functional. The gist of the method: as §2

As to `Nc1nc2c(ncn2COC(CO)CO)c(=O)[nH]1` [GANCICLOVIR], the IC50 in experiment [1] was found to be 450 µM; in experiment [2], 5 µM; in experiment [6], 125 µM; in experiment [7], 10 µM; in experiment [21] it was 0.2 µM; in experiment [22], 1.6 µM. Further, the MST increase in experiment [3] is listed as <0.01; in [9] it was <0.001; in experiment [16] it was <0.001; in experiment [18], <0.001; in experiment [20], <0.025. The MST worked out at 10.9 days in experiment [4], 11.9 days in experiment [12] and 11.3 days in experiment [19] (5 mg/kg). For the same compound, the Survivors in experiment [5] was determined as 6; in experiment [8] it was 0; in experiment [10], 15; in experiment [11], 11; in experiment [13] it was 8; in experiment [14], 10. For the same compound, the Survivor increase is <0.001 in experiment [9], 0.01 in experiment [16], <0.001 in experiment [18] and 0.005 in experiment [23]. Further, the Survivor increase entry in experiment [15] and in experiment [17] was “inactive” each time. Besides, the “p-value for mean survival time increase” value in experiment [23] was <0.01.
For `Nc1nc(O)c2ncn(COC(CO)COP(=O)(O)O)c2n1` (configuration not stated), the Survivors in [24] is recorded as 2; in experiment [25], 12; in experiment [27], 1. In addition, the IC50 in [1] is 700 µM; in experiment [2], 12 µM; in experiment [6], > 200 µM; in experiment [7], 6 µM; in experiment [21] it was 0.2 µM; in [22], 1.7 µM. Moreover, the MST increase entry in experiment [26] was “inactive”. In addition, the MST in experiment [4] is 11.3 days; in experiment [12], 10.5 days; in experiment [19], 10 days. For the same compound, the Survivor increase result in experiment [15] and in experiment [17] was “inactive” each time. Moreover, the MST increase in [20] is recorded as <0.01. The Survivor increase in [23] was 0.002. Further, the “p-value for mean survival time increase” value in [23] is reported as <0.001.
As for `Nc1nc(N)c2ncn(COC3COP(=O)(O)OC3)c2n1` (configuration not stated), the figures for the MST increase in experiment [28] and in experiment [9] were 0.01 and 0.025, respectively. In addition, the Survivor increase result in experiment [29], in experiment [31] and in experiment [33] was “inactive” throughout. Moreover, the IC50 was 80 µM in experiment [7], 125 µM in [21] and > 100 µM in experiment [22]. In addition, the Survivors in [30] is on record as 2; in experiment [34] it was 0; in [35], 2. In addition, in experiment [32], the MST increase entry was “inactive”.
